Compound activity from PubChem.
Only some compounds are listed: those with a hit (about 2.6% of all), similar ones and a draw of the others.
Runt-CBFb FRET – inhibitors of RUNX1 Runt–CBFb binding, primary screen, biochemical, FRET, Cerulean-Runt, Venus-CBFb, uHTS | Runt-related transcription factor 1 (Homo sapiens) + Core-binding factor subunit beta … | Cerulean-Runt/Venus-CBFb FRET ratio 530/480, 1 h | inhibition, % at 20 µM | 220,000 compounds, 0.46% hits;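 active = inhibition over about 50% at 20 µM in the single-dose screen, limit read from the data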
Target sequence (Q01196 whole entry, looked up): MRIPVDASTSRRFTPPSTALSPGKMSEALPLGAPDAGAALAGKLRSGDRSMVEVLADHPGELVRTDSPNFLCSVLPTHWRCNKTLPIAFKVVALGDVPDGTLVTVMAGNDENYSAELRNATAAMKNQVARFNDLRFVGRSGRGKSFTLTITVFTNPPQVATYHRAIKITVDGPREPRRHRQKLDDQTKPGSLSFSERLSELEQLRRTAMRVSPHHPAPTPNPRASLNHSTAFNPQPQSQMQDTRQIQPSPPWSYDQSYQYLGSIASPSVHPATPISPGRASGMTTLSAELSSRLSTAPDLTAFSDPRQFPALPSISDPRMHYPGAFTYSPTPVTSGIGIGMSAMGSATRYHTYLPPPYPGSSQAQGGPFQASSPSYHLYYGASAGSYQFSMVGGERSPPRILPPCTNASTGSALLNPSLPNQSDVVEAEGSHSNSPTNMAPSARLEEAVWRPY
Target sequence (Q13951 whole entry, looked up): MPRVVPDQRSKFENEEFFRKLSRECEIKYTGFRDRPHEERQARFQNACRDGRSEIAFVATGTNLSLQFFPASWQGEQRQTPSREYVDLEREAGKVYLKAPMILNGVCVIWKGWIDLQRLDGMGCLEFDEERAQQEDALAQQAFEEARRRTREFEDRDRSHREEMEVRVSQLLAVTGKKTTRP
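test system = Cerulean-Runt domain fusion protein, energy donor | probe or stimulus = Venus-CBFb binding partner, 100 nM | incubation = two 1 h room-temperature incubations shielded from light | detection = fluorescence energy transfer, 422 nm excitation, 530/480 nm emission | measure = loss of energy transfer signal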
IMP-1 inh – IMP-1 metallo-beta-lactamase inhibitors, primary screen, biochemical, epi-absorbance readout, Pseudomonas aeruginosa enzyme; 290,000 compounds, 0.45% hits; purified IMP-1, nitrocefin hydrolysis, epi-absorbance fluorescence; AID 1556, 2009; inhibition, % at 5.6 µM; metallo-beta-lactamase IMP-1 (Pseudomonas aeruginosa);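 active = inhibition above the mean plus 3 SD of all compounds in the same screening run, cut at about 4.5% in these data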
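Assay system: purified recombinant IMP-1 beta-lactamase. Input: IMP-1 0.2 nM before substrate addition. Buffer or medium: Zinc- and detergent-supplemented HEPES buffer, pH 7.1. Schedule: 25 °C, 15 min preincubation, 25 min reaction. Signal: Epi-absorbance fluorescence, 480 nm excitation, 530 nm emission. Evaluation: percent inhibition from optical density relative to buffer-blank wells.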
Runt-SMMHC FRET – inhibitors of RUNX1 Runt–CBFb-SMMHC binding, primary screen, biochemical, FRET, Cerulean-Runt, Venus-CBFb-SMMHC, uHTS; Runt-related transcription factor 1 (Homo sapiens) + Core-binding factor subunit beta …; Cerulean-Runt/Venus-CBFb-SMMHC FRET ratio 530/480, 1 h; 220,000 compounds, 0.74% hits; inhibition, % at 20 µM; AID 1434, 2008;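 active = mean inhibition across duplicate retests at 20 µM reaching about 50%, limit read from the data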;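 also: inhibitors lower the FRET ratio by blocking Runt binding to CBFb-SMMHC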
RanGTP-Imp inh – inhibitors of RanGTP-importin-beta interaction, primary screen, biochemical, FRET, CFP-Ran, YFP-importin-beta, homogeneous; Ran GTPase (GTP-bound) - importin-beta complex; cell-free CFP-Ran/YFP-importin-beta FRET ratio; 300,000 compounds, 1.1% hits; inhibition, % (test concentration not listed);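 active = more than half of the replicate wells show a fall in the fluorescence ratio signal beyond about 16%, limit read from the data, passing the limit was not always enough; inconclusive = exactly half of the replicate wells pass the set limit; inactive = fewer than half of replicates pass the limit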
VIM-2 inhibitor – VIM-2 metallo-beta-lactamase inhibitors, primary screen, biochemical, epi-absorbance readout, Pseudomonas aeruginosa enzyme. purified VIM-2, nitrocefin hydrolysis, epi-absorbance fluorescence. inhibition, % at 5.6 µM. 290,000 compounds, 0.89% hits;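 active = inhibition above the mean of all tested compounds plus 3 SD, cutoff set per screening run, cut at about 7.5% in these data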;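 also: red hydrolysis product quenches plate fluorescence so inhibitors raise well fluorescence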
A number is an active result; – = inactive; ? = inconclusive; · = no result given.

SMILES | Runt-CBFb FRET | IMP-1 inh | Runt-SMMHC FRET | RanGTP-Imp inh | VIM-2 inhibitor
Nc1cccc2c(=O)c3ccccc3[nH]c12 | · | – | · | 63.7 | –
CCc1cc(CNC(=O)c2ccc(OC3CCN(C(C)=O)CC3)c(OC)c2)on1 | · | – | · | – | –
CCC(=O)N1CC2(C)CN(C(=O)CC)CC(C)(C1)C2 | – | – | – | 16.9 | –
Cc1c(CC(=O)O)c(=O)oc2cc(OCc3ccc(Br)cc3)ccc12 | · | – | · | – | –
CCN1CCN(C(=O)C2CCN(c3nnc(C)c4c(C)n(-c5ccc(C)cc5)nc34)CC2)CC1 | · | – | · | – | 9.1
COc1cccc(NC(=O)NC2CCCc3ccccc32)c1 (stereo not drawn) | – | – | – | – | –
CC1(C(=O)NNC(=O)c2ccc(=O)oc2)CC1Br (stereo not drawn) | – | – | 84 | – | –
COc1ccc(C(=O)N/N=C/c2sc3ccccc3c2O)cc1 | – | – | – | – | –
CCOC(=O)N1CCN(C(=O)/C=C/c2ccc([N+](=O)[O-])cc2)CC1 | – | – | – | – | –
Cc1ccnc2nc(C(=O)OCC(=O)Nc3ccc4c(c3)OC(F)(F)O4)nn12 | – | 4.7 | – | – | –
COCCn1c(N)c(C#N)c2nc3ccccc3nc21 | 108 | – | 57 | 71 | –
Cc1ccc(S(=O)(=O)N2CCC3(CC2)OCCN3S(=O)(=O)c2c(C)cc(C)cc2C)cc1 | · | · | · | – | ·
Cc1cc(C)c2c(n1)nn1c(NCCOCCO)cc(C)nc21 | – | – | 71.5 | 38.1 | –
CC(C)(C)C(=O)NC(=S)Nc1ccccc1C(=O)Nc1ccccc1 | – | 17.2 | – | – | –
Cc1ccc(CC2CC(=O)N(c3nc4ccccc4n3C)C2=O)cc1 (stereo not drawn) | – | 14 | – | – | –
Oc1ccc(/C=N/N(Cc2ccccc2)c2ccccc2)c(O)c1O | – | 5.1 | – | – | –
COc1ccc(Nc2nnc(-c3ccncc3)s2)cc1Cl | · | 17 | · | – | –
COC(=O)Cc1c(C)c2ccc(OC(=O)c3ccco3)cc2oc1=O | – | – | – | – | –
CC(=O)c1ccccc1Oc1ncnc(N)c1[N+](=O)[O-] | · | – | · | – | –
CN(C(=S)Nc1ccc(F)cc1)C1(c2ccccc2Cl)CCCCC1=O (stereo not drawn) | 88 | – | – | – | –
CCn1c(CSc2nccn2C)nc2cc(C(=O)O)ccc21 | – | – | 53.3 | – | –
O=C(CCN1C(=O)C2C3C=CC(C4CC34)C2C1=O)Nc1ccc(Cl)cc1O (stereo not drawn) | · | 13 | · | · | –
Cc1cccc(Nc2nc(N)c([N+](=O)[O-])c(NCc3ccccc3)n2)c1 | – | – | – | – | –
CCN(CC)c1ccc2cc(-c3nc4ccccc4n3C)c(=O)oc2c1 | – | – | 60.9 | 125.8 | –
O=C(NCCO)Nc1ccc2nc(-c3ccco3)c(-c3ccco3)nc2c1 | – | 6.4 | – | · | –
SMILES | Runt-CBFb FRET | IMP-1 inh | Runt-SMMHC FRET | RanGTP-Imp inh | VIM-2 inhibitor
O=C(Nc1ccc2nc(-c3ccco3)c(-c3ccco3)nc2c1)N1CCN(c2ccccn2)CC1 | – | – | – | 33 | –
Cc1c(C)c2ccc(OCC(=O)Nc3ccc(S(N)(=O)=O)cc3)c(C)c2oc1=O | · | – | · | – | 7.8
N#Cc1c(N)n(CCc2ccc(F)cc2)c2nc3ccccc3nc12 | 93 | – | 77 | 44 | –
CC(C)C1OC2(C)OC(=N)C1(C#N)C(C#N)(C#N)C2c1ccccc1 (stereo not drawn) | – | – | 63.2 | 31.6 | –
O=[N+]([O-])c1ccc(N=Nc2ncc[nH]2)cc1 | · | – | · | – | –
COc1cccc2[nH]c3ccccc3c(=O)c12 | · | – | · | 126.6 | –
CCN(Cc1ccccc1)c1ccc(/C=N/N=C(N)N)cc1 | – | – | – | 38 | –
CCOC(=O)N1CCN(C(=O)/C=C/c2ccc(C(C)(C)C)cc2)CC1 | · | – | · | 28 | –
COC1=C(Nc2ccccc2)C(=O)c2ccccc2C1=O | – | – | – | – | 10.4
O=C(NC(=S)NC1C2CC3CC(C2)CC1C3)c1ccccc1 (stereo not drawn) | · | – | · | – | –
CCOc1ccc(N(C)c2ccc(/C=C3/SC(=S)NC3=O)cc2)cc1 | · | 6.5 | · | – | –
CCOC(=O)c1ccc2ncc(C(=O)OCC)c(Nc3ccc(N4CCOCC4)cc3)c2c1 | – | – | – | – | –
CCOC(=O)C(C)c1c(C(=O)c2ccc(C)nc2)c2ccccc2n1C (stereo not drawn) | – | – | 52.1 | – | –
CC(=O)N(CN1C(=O)c2ccccc2C1=O)c1ccccc1 | – | – | – | – | –
Cc1cc(-c2nc3cccnc3s2)ccc1NS(=O)(=O)c1ccc2c(c1)OCCO2 | 102.0 | – | 119.0 | 70.5 | –
CCCSc1ccc(-c2nn(-c3ccccc3)cc2/C=C(/C#N)C(=O)N2CCOCC2)cc1 | – | – | – | – | –
CN1CCc2c(sc(NC(=O)c3ccco3)c2C(N)=O)C1 | · | – | · | 83.0 | –
O=C1NC(=S)S/C1=C/c1ccc(Oc2cnccn2)cc1 | – | – | – | · | –
Cc1cccc(NC(=O)CN(C2=NC3CS(=O)(=O)CC3S2)c2ccccc2F)c1 (stereo not drawn) | · | – | · | ? | –
O=C(Nc1ccc(Cl)cc1)N1CC=CCC1 | – | 8.1 | – | – | –
CC(=O)c1cccc(NC(=O)C2CCN(S(=O)(=O)c3c(C)n[nH]c3C)CC2)c1 | 100 | – | – | – | –
CCOC(=O)N1CCN(S(=O)(=O)c2ccc(C(=O)Nc3sc4c(c3C(N)=O)CCN(CC)C4)cc2)CC1 | · | – | · | 43.0 | –
Cc1ccc(C(=O)Nc2ccc(Nc3ccccc3)cc2)c(Cl)c1 | · | – | · | – | –
COC(OC)C1(C)C(C#N)=C(N)Oc2c1c(=O)oc1ccccc21 (stereo not drawn) | · | – | · | – | –
CCCN(CCC)CC(O)Cn1cc(/C=C/C(=O)c2ccccc2)c2ccccc21 (stereo not drawn) | – | – | – | 29 | –
